# Source: PubChem BioAssay (Johns Hopkins Ion Channel Center)
# The list is not random: actives were taken first. Their share in the collection is about 3.7%.
# KCNK3 block: human KCNK3 channel inhibition, primary screen; CHO-KCNK3 thallium flux, FluxOR fluorescence; active compounds read low; 340,000 compounds, 0.84% hits; B-score at 10 µM; O14649;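 active means B-score under library mean minus 4 SD, starting fluorescence ratio at most library mean plus 5 SD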;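 further: more negative B-score means stronger inhibition of thallium flux through KCNK3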
# Kir21 inh: Kir2.1 (mouse) channel inhibition | HEK293-Kir2.1, FluxOR thallium flux fluorescence; active compounds read low | B-score at 10 µM | 310,000 compounds, 0.85% hits | AID 1672;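 active means fluorescence ratio B-score at or below minus 3 SD of library scores, with starting-brightness B-score within 2 SD, cut at about -4.2 in these data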;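 further: channel flux triggered by added potassium and thallium sulfate stimulus; B-score of peak minus minimum fluorescence over baseline after thallium stimulus; more negative B-score means stronger Kir2.1 block with less thallium influx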
# Target sequence (P35561 whole entry, looked up): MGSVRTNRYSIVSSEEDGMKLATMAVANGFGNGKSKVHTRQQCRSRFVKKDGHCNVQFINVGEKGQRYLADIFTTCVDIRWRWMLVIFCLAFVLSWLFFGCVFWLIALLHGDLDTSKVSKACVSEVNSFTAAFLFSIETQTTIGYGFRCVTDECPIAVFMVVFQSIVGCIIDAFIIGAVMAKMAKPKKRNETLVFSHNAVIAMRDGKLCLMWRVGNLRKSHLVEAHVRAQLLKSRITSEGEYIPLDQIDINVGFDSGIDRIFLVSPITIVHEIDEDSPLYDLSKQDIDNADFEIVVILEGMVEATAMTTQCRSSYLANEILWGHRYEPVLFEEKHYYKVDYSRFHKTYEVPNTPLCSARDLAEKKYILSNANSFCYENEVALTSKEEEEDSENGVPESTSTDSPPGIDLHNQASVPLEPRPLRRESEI
# KCNK9 block: human KCNK9 channel inhibition; B-score at 10 µM; HEK293 KCNK9, FluxOR thallium flux fluorescence; active compounds read low; 310,000 compounds, 1.2% hits;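 active means ratio B-score over 3 SD below the library mean, with starting fluorescence within 5 SD of its mean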;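 further: negative B-score means less thallium flux so channel inhibition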
# KCNQ1 act: human KCNQ1 channel potentiation or activation. B-score at 10 µM. 310,000 compounds, 0.35% hits. P51787. CHO-K1 KCNQ1, thallium flux FluxOR fluorescence; active compounds read high. AID 2648;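 active means fluorescence ratio B-score, a plate-corrected score, at least three library SD, with initial intensity B-score within 5 SD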
#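 Medium – assay buffer, equal DMSO in all wells · Material – CHO-K1 cell line with stable KCNQ1 potassium channel expression · Signal – kinetic FluxOR thallium fluorescence, 10-s 1-Hz baseline, 110-s post-stimulus read · Compound – single concentration per compound, DMSO matched to controls · Schedule – 37 °C overnight plating, 90-min dark dye load, 20-min compound pretreatment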
# KCNQ1 inh: inhibitors of human KCNQ1 potassium channel; 310,000 compounds, 1.3% hits; P51787; B-score at 10 µM; CHO-K1 KCNQ1, FluxOR thallium flux fluorescence; active compounds read high;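 active means compounds whose thallium flux B-score, printed positive for inhibition, exceeds three library SD while starting fluorescence stays within three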;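 further: channel opened by potassium depolarization with thallium stimulus after 20 min compound exposure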
# hERG rescue: hERG (human) protection from proarrhythmic block; CHO-hERG, FluxOR thallium flux, dofetilide IC70 present; Q12809; AID 1511; 310,000 compounds, 0.51% hits; activation (rescue from dofetilide block), less the hit threshold, % at 10 µM;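 active means activation above the mean of controls blocked by dofetilide plus 5 SD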;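 further: thallium influx through hERG after potassium depolarization seen as dye fluorescence rise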
# Starred values were filed as active, the others as inactive; i = inactive; nt = no result given.
SMILES,KCNK3 block,Kir21 inh,KCNK9 block,KCNQ1 act,KCNQ1 inh,hERG rescue
CCN(CC(=O)Nc1c(F)cccc1F)C(=O)c1ccc(COc2ccccc2)cc1,i,0.96,i,i,i,-17
O=C(C1=C[C@@H](c2ccc(C(F)(F)F)cc2)C[C@@H](OCCCCO)O1)N1CCN(Cc2ccccc2)CC1,i,-1,i,i,i,-12
O=C(NC1CCCCC1)N1CCCc2ccccc21,i,-1.3,i,i,i,-10
CC(=O)c1ccc(NC(=S)NC(=O)c2c(Cl)c(C)nn2C)cc1,i,1.4,i,11*,i,-3
Cc1sc2nc(SCC(=O)c3cc(C)n(CC4CCCO4)c3C)n(C(C)C)c(=O)c2c1C (centres undefined),-8.8*,0.08,i,i,i,-5
O=C(Cn1cnc([N+](=O)[O-])c1)Nc1cc(Oc2ccc(Cl)cc2Cl)cc([N+](=O)[O-])c1,i,0.32,i,i,8*,-8
Cc1ccc(C)n1-c1ccc(C(=O)N2CCC(C(N)=O)CC2)cc1,i,-0.03,i,i,i,7.2*
O=C(N/N=C/C=C/c1ccco1)/C(=C/c1ccccc1)NC(=O)c1ccccc1,i,0.01,i,i,i,-7
O=C(CN1CCCC1)Nc1ccccc1Sc1ccccc1,i,-4.2*,i,i,i,-19
O=C(NC(=S)Nc1nc(-c2ccccc2)cs1)c1ccco1,i,-0.15,i,30*,i,25*
COC(=O)c1[nH]c2ccc(Br)cc2c1NC(=O)CN1CCCc2ccccc21,i,-0.46,i,i,6*,-3
CN(C(=O)CN1C(=O)c2ccccc2S1(=O)=O)C1CCCCC1,i,nt,nt,nt,nt,nt
O=C(N[C@@H]1C[C@H]2CC[C@@H]1C2)c1ccco1,i,2,i,i,i,-7
COCCCNC(=O)C1=CCN(S(=O)(=O)c2ccc(C)cc2)CC1,i,-0.5,i,i,i,-7
CCc1ccc(Nc2cc(C)nc3ncnn23)cc1,i,2.7,i,i,i,-8
CCOC(=O)c1sc2nc(Cc3ccc(Cl)cc3)[nH]c(=S)c2c1C,i,1.4,i,46*,i,75*
O=C(CSc1ccc(Cl)cc1)N1N=CCC1c1ccccc1 (centres undefined),i,-6.1*,i,i,i,-7
Cn1c(=O)c2c(ncn2CCN(CCO)Cc2ccccc2)n(C)c1=O,i,0.88,i,i,i,-3
Cc1cc(SCC(=O)NCCC2=CCCCC2)nc2ccccc12,i,-16*,i,i,i,-11
CCN(CC)c1ncnc2c1cnn2Cc1ccc(C)cc1,i,-0.16,i,i,i,-8
COc1cccc(NC(=O)c2cccs2)c1,i,-0.16,i,i,i,-9
COc1ccc(CNCCC(c2ccc(OC)cc2)c2ccccc2OC)cc1 (centres undefined),i,-11*,i,i,i,-11
Oc1[nH]c2ccccc2c1N=Nc1ccccn1,i,nt,nt,nt,nt,nt
Cc1ccc(-c2nc3cccnc3o2)cc1NC(=O)COc1ccc(C(C)(C)C)cc1,i,0,i,i,9*,-6
O=C(/C=C/c1ccccc1Cl)c1ccccc(=O)c1O,i,-0.96,i,14*,i,16*
CCc1ccc(OCC(=O)NC(=S)Nc2ccc(C(C)=O)cc2)c(Br)c1,i,2,i,i,i,4.9*
O=C(Cc1ccc(-n2c(=O)[nH]c3ccsc3c2=O)cc1)N1CCN(c2ccc(Cl)cc2)CC1,i,0.38,i,i,i,-9
COc1ccc(OCC2CCCN(Cc3nc(CC4CC4)no3)C2)cc1 (centres undefined),i,0.15,i,i,i,-4
c1ccc(CN2CCC(Nc3nc(-c4ccccc4)nc4ccccc34)CC2)cc1,i,-0.31,i,i,i,-19
